Measured values: ChEMBL document CHEMBL4689842, “EUbOPEN Chemogenomics Library wave 1” (2021)

Test system: HEK-293T
Assay: Multiplex assay against HEK293T;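 for Population Tubulin-Different-Phenotype (%): share of the cells with healthy nuclei that show this phenotype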
Type: toxicity, cell-based
Conditions: human
In short: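 Four dyes were applied at seeding to live cells: Hoechst33342, BioTracker Green Microtubule Cytoskeleton Dye, MitoTracker Red and Annexin V Alexa Fluor 680. Imaging after compound addition used a CQ1 microscope at 37°C and 5% CO2. CellPathfinder machine-learning gating then sorted cells into Hoechst high-intensity objects or normal cells, normal cells into healthy, pyknosed or fragmented nuclei, and pyknosed cells into mitotic or apoptotic, with tubulin, mitochondrial-mass and membrane-permeability phenotypes given as per cents of healthy-nucleus cells.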

[1] = 12 h, 1 µM, compound concentration 1 uM, replicate 1
[2] = 12 h, 1 µM, compound concentration 1 uM, replicate 2
[3] = 12 h, 10 µM, compound concentration 10 uM, replicate 1
[4] = 12 h, 10 µM, compound concentration 10 uM, replicate 2
[5] = 24 h, 1 µM, compound concentration 1 uM, replicate 1
[6] = 24 h, 1 µM, compound concentration 1 uM, replicate 2
[7] = 24 h, 10 µM, compound concentration 10 uM, replicate 1
[8] = 24 h, 10 µM, compound concentration 10 uM, replicate 2

C=CC(=O)Nc1cccc(Oc2nc(Nc3ccc(N4CCN(C)CC4)cc3OC)ncc2Cl)c1
Population Apoptotic (%) [1]: 22% | Population Fragmented Nuclei (%) [1]: 21% | Population Healthy Nuclei (%) [1]: 27% | Population Hoechst High Intensity Objects (%) [1]: 18% | Population Membrane Permeable-Phenotype (%) [1]: 13% | Population Mitochondria Different-Phenotype (%) [1]: 25% | Population Mitotic Cells (%) [1]: 77% | Population Normal (%) [1]: 81% | Population Pyknosed Nuclei (%) [1]: 50% | Population Tubulin-Different-Phenotype (%) [1]: 77% | Total Cell Count [1]: 425 | Population Apoptotic (%) [2]: 11% | Population Fragmented Nuclei (%) [2]: 4% | Population Healthy Nuclei (%) [2]: 70% | Population Hoechst High Intensity Objects (%) [2]: 7% | Population Membrane Permeable-Phenotype (%) [2]: 11% | Population Mitochondria Different-Phenotype (%) [2]: 54% | Population Mitotic Cells (%) [2]: 88% | Population Normal (%) [2]: 92% | Population Pyknosed Nuclei (%) [2]: 25% | Population Tubulin-Different-Phenotype (%) [2]: 98% | Total Cell Count [2]: 1025 | Population Apoptotic (%) [3]: 16% | Population Fragmented Nuclei (%) [3]: 10% | Population Healthy Nuclei (%) [3]: 70% | Population Hoechst High Intensity Objects (%) [3]: 12% | Population Membrane Permeable-Phenotype (%) [3]: 3% | Population Mitochondria Different-Phenotype (%) [3]: 8% | Population Mitotic Cells (%) [3]: 83% | Population Normal (%) [3]: 87% | Population Pyknosed Nuclei (%) [3]: 18% | Population Tubulin-Different-Phenotype (%) [3]: 18% | Total Cell Count [3]: 722 | Population Apoptotic (%) [4]: 8% | Population Fragmented Nuclei (%) [4]: 7% | Population Healthy Nuclei (%) [4]: 86% | Population Hoechst High Intensity Objects (%) [4]: 3% | Population Membrane Permeable-Phenotype (%) [4]: 4% | Population Mitochondria Different-Phenotype (%) [4]: 15% | Population Mitotic Cells (%) [4]: 91% | Population Normal (%) [4]: 96% | Population Pyknosed Nuclei (%) [4]: 6% | Population Tubulin-Different-Phenotype (%) [4]: 16% | Total Cell Count [4]: 1384 | Population Apoptotic (%) [5]: 36% | Population Fragmented Nuclei (%) [5]: 23% | Population Healthy Nuclei (%) [5]: 33% | Population Hoechst High Intensity Objects (%) [5]: 16% | Population Membrane Permeable-Phenotype (%) [5]: 10% | Population Mitochondria Different-Phenotype (%) [5]: 49% | Population Mitotic Cells (%) [5]: 63% | Population Normal (%) [5]: 83% | Population Pyknosed Nuclei (%) [5]: 43% | Population Tubulin-Different-Phenotype (%) [5]: 78% | Total Cell Count [5]: 379 | Population Apoptotic (%) [6]: 13% | Population Fragmented Nuclei (%) [6]: 8% | Population Healthy Nuclei (%) [6]: 76% | Population Hoechst High Intensity Objects (%) [6]: 7% | Population Mitochondria Different-Phenotype (%) [6]: 36% | Population Mitotic Cells (%) [6]: 86% | Population Normal (%) [6]: 92% | Population Pyknosed Nuclei (%) [6]: 14% | Population Tubulin-Different-Phenotype (%) [6]: 89% | Total Cell Count [6]: 1188 | Population Apoptotic (%) [7]: 8% | Population Fragmented Nuclei (%) [7]: 11% | Population Healthy Nuclei (%) [7]: 79% | Population Hoechst High Intensity Objects (%) [7]: 8% | Population Membrane Permeable-Phenotype (%) [7]: 11% | Population Mitochondria Different-Phenotype (%) [7]: 5% | Population Mitotic Cells (%) [7]: 92% | Population Normal (%) [7]: 91% | Population Pyknosed Nuclei (%) [7]: 8% | Population Tubulin-Different-Phenotype (%) [7]: 23% | Total Cell Count [7]: 923 | Population Apoptotic (%) [8]: 2% | Population Fragmented Nuclei (%) [8]: 18% | Population Healthy Nuclei (%) [8]: 78% | Population Hoechst High Intensity Objects (%) [8]: 2% | Population Membrane Permeable-Phenotype (%) [8]: 7% | Population Mitochondria Different-Phenotype (%) [8]: 2% | Population Mitotic Cells (%) [8]: 97% | Population Normal (%) [8]: 97% | Population Pyknosed Nuclei (%) [8]: 3% | Population Tubulin-Different-Phenotype (%) [8]: 12% | Total Cell Count [8]: 2281
